# RGS4 pot = RGS4 potentiation or activation. HEK293 M3R/inducible RGS4, carbachol calcium flux Fluo4; active compounds read low. B-score at 10 µM. actives 0.92% (n = 310,000);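 active means B-score of the integrated calcium signal more than 4 SD below the library mean, with starting fluorescence not abnormally high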;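 further: negative B-score means reduced calcium response which marks RGS4 activation or potentiation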
#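 Assay system: Inducible-RGS4 HEK293 cells carrying M3 receptor | Schedule: Compound preincubation 20 min at room temperature before agonist | Signal: Kinetic calcium fluorescence imaging with Fluo4-AM dye, 2 µM | Read-out basis: B score from integrated fluorescence ratio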
# MrgX1 allo act = human MrgX1 positive allosteric modulation, primary screen; Q96LB2; MrgX1-HEK293, Fluo-4 calcium flux, FDSS; active compounds read high; B-score at 10 µM; actives 0.63% (n = 310,000); AID 588675;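 active means plate-corrected calcium response at least 3 library SD above typical, normal starting fluorescence, not activating the receptor alone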;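 further: compound read alongside a low EC10 to EC30 dose of BAM8-22 agonist; peak minus trough fluorescence over baseline measured at the second addition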
# Target sequence (Q96LB2 whole entry, looked up): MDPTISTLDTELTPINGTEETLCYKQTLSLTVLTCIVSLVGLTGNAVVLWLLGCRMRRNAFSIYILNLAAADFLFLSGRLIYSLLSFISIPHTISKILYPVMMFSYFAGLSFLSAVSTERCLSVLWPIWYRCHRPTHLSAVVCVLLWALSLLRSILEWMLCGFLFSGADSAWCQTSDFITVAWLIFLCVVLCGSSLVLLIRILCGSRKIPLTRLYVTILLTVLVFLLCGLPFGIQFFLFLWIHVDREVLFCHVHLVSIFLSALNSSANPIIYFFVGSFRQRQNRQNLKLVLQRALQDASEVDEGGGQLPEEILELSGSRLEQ
# MrgX1 ag = agonists of human MrgX1 receptor; Q96LB2; MrgX1-HEK293 cells, Fluo-4 calcium fluorescence, agonist mode; active compounds read high; B-score at 10 µM; actives 0.44% (n = 310,000); AID 588627;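 active means calcium response B-score plate-corrected fluorescence ratio at least 3 library SD, with starting fluorescence B-score inside 5 SD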
#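 Material: MrgX1-expressing HEK293 cells / Dosing: compound as first of three additions / Incubation: overnight seeding, then 1 h dark dye loading / Signal: Fluo-4 NW calcium fluorescence / Evaluation: B-scored fluorescence response ratio / Benchmarks: positive and negative control wells on each plate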
# RGS4 inh = human RGS4 inhibition; HEK293 M3R/RGS4 inducible, Fluo-4 calcium flux; active compounds read high; triggered by carbachol at its EC20; B-score at 10 µM; actives 0.45% (n = 310,000);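 active means B-score, a plate-corrected calcium signal, over three deviations above library mean, with baseline fluorescence within five deviations of library mean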;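 further: RGS4 expression induced by doxycycline in cells with stable M3 receptor; B-score is computed from the integrated fluorescence ratio over baseline after carbachol; higher B-score means a larger calcium signal and so more RGS4 inhibition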
# Target sequence (P49798 whole entry, looked up): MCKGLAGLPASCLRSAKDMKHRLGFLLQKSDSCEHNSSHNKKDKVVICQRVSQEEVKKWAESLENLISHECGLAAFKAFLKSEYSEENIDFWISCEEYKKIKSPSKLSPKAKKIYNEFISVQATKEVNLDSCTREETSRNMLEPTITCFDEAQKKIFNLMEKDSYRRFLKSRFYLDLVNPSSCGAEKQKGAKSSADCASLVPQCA
# MrgX1 antagonist = antagonists of human MrgX1 receptor. MRGX1-HEK293 calcium flux, Fluo-4, BAM8-22 antagonism; active compounds read low. Q96LB2. B-score at 10 µM. actives 1.3% (n = 310,000);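 active means calcium-response B-score plate-corrected more than 3 library SD below zero, starting fluorescence within 5 deviations, no agonist response on first addition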;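 further: peak minus trough fluorescence over baseline after final BAM8-22 challenge near maximal dose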
# MrgX1 allo conf = reconfirmed allosteric activator of human MrgX1 receptor | actives 13% (n = 1,200) | activation (ratio percentage), % at 10 µM | shares compounds with MrgX1 allo act | MrgX1-HEK293, Fluo-4 calcium fluorescence, FDSS;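 active means ratio at least 3 SD above the weak peptide control, stable starting fluorescence, no direct agonism earlier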;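 further: compound followed by low BAM8-22 agonist challenge near EC20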
# HEK293 Ca flux = activity in parental HEK293 cells lacking MrgX1. Fluo-4 calcium fluorescence, FDSS. shares compounds with MrgX1 antagonist. AID 624111. actives 2% (n = 4,000). fluorescence ratio F(max-min)/F0 at 10 µM;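 active means duplicate-averaged calcium fluorescence ratio at least three times the standard deviation of buffer wells, a nonspecific response in parental cells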
# HEK293 Ca counter = MrgX1 allosteric activator counter-screen hit in parental HEK293 cells; shares compounds with MrgX1 antagonist; parental HEK293 calcium flux, Fluo-4 fluorescence ratio; active compounds read high; fluorescence ratio F(max-min)/F0 at 10 µM; actives 0.4% (n = 4,000); AID 624114;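 active means calcium fluorescence ratio, averaged over duplicates, at least 3 SD of the buffer-well ratio, meaning a nonspecific response in receptor-free cells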;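 further: untransfected parental HEK293 lacking MrgX1 used as counterscreen for MrgX1 allosteric activators; fluorescence change taken during the second addition on a kinetic imager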
# HEK293 Ca cntr2 = MrgX1 activator counter-screen hit in parental HEK293 cells; shares compounds with MrgX1 antagonist; Fluo-4 calcium fluorescence (FDSS); active compounds read high; fluorescence ratio F(max-min)/F0 at 10 µM; actives 8.7% (n = 4,000); AID 624115;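 active means calcium fluorescence ratio at least three times the spread of buffer wells, meaning a non-specific response in parental cells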
# * marks the source's active call; other numbers are inactive results; i = inactive; . = not tested or not shown. Only some compounds are listed: those with a hit (about 3.5% of all), similar ones and a draw of the others.
SMILES,RGS4 pot,MrgX1 allo act,MrgX1 ag,RGS4 inh,MrgX1 antagonist,MrgX1 allo conf,HEK293 Ca flux,HEK293 Ca counter,HEK293 Ca cntr2
Cc1ccc(NC(=O)C2C3C=CC(O3)C2C(=O)O)c(C)c1 (stereo not drawn),i,i,i,i,i,.,.,.,.
O=C(Nc1ccc2c(c1)OCO2)c1ccc(Br)c(S(=O)(=O)N2CCCC2)c1,i,14*,i,i,i,i,i,i,i
O=C(NC12CC3CC(CC(C3)C1)C2)c1cc(F)c(F)c(F)c1F,i,6.6*,i,i,i,i,i,i,i
COc1ccc(C(=O)NNC(=O)Cc2ccc(Cl)cc2)cc1,i,i,i,i,i,.,.,.,.
Cn1nc(C(F)(F)F)c(-c2ccc(Br)cc2)c1NC(=O)c1ccco1,i,20*,i,i,i,i,i,i,i
Cc1nc(/N=C(\N)N(C)C)[nH]c(=O)c1C,i,i,i,i,i,.,.,.,.
COC(=O)NNC(=O)c1ccc(Cl)cc1Cl,i,i,i,i,i,.,.,.,.
Cc1ccccc1CC1(CO)CCCN(C(=O)c2ccc(F)cc2)C1 (stereo not drawn),i,10*,i,i,i,i,i,i,i
CCOC(=O)C1CCN(C(=O)CN2C(=O)c3cccnc3Oc3ccccc32)CC1,i,8.3*,i,i,i,i,i,i,i
CCCCN1CC[C@H]2C=CC[C@@H](C(=O)Nc3ccc(Cl)cc3Cl)[C@H]2C1=O,i,6.9*,i,i,i,i,i,i,i
CCOc1ccc(-c2cc(C(=O)N3CCN(c4ccccn4)CC3)c3ccccc3n2)cc1,i,i,i,i,i,.,.,.,.
COc1ccc(Br)cc1S(=O)(=O)Nc1cccc(C)n1,i,12*,i,i,i,i,i,i,i
CCn1c(=O)c(=O)n(CC)c2cc(S(=O)(=O)Nc3ccc(C)cc3)ccc21,i,11*,i,i,i,i,i,i,i
CCN(C(=O)c1c(N)cnn1C)c1ccccc1,i,10*,i,i,i,i,i,i,i
COc1ccc(Cl)cc1NC(=O)CN(C)C(=O)c1cc(-c2ccncc2)nc2ccccc12,i,i,i,i,i,.,.,.,.
COc1ccc(S(=O)(=O)N2CCCC(C(=O)NCc3ccncc3)C2)cc1 (stereo not drawn),i,i,i,i,i,.,.,.,.
COc1ccc2[nH]c3c(c2c1)CCN1C(=O)N([C@@H](C)C(=O)NCc2ccccc2OC)C(=O)[C@]31C,i,i,i,i,i,.,.,.,.
COc1cccc(C(=O)COc2cccc(NC(=O)c3ccco3)c2)c1,i,6.6*,i,i,i,i,i,i,i
CCOC(=O)C1=C(COC(=O)c2cc(Br)c(Br)s2)NC(=O)NC1C (stereo not drawn),i,9.8*,i,i,i,i,i,i,i
COc1ccc(-c2cc(C(=O)N3CCN(c4ncccn4)CC3)c3ccccc3n2)c(OC)c1,i,7.4*,i,i,i,i,i,i,71*
COc1ccc(-c2nsc3c(SCc4ccccc4)ncnc23)cc1,i,6.8*,i,i,i,i,i,i,i
Fc1cccc(Cc2noc(CN3CCSCC3)n2)c1,i,i,i,i,i,.,.,.,.
CCCCCCC1CC(CSC(=N)N)OC1=O (stereo not drawn),i,6.5*,i,i,i,i,i,i,i
Cc1cc(Cl)ccc1NC(=S)NCC(O)c1ccccc1 (stereo not drawn),i,22*,i,i,i,i,i,i,i
CC(=O)N1CCc2cc(Br)cc(S(=O)(=O)NCCN3CCCCC3C)c21 (stereo not drawn),i,9.1*,i,i,i,i,i,i,i
SMILES,RGS4 pot,MrgX1 allo act,MrgX1 ag,RGS4 inh,MrgX1 antagonist,MrgX1 allo conf,HEK293 Ca flux,HEK293 Ca counter,HEK293 Ca cntr2
O=C(Nc1ccccc1)N(Cc1ccc(Cl)cc1)CC(O)C(F)(F)F (stereo not drawn),i,6.5*,i,i,i,i,i,i,i
O=C(NCc1ccccc1)c1ccc(CS(=O)(=O)c2ccccc2)o1,i,i,i,i,i,.,.,.,.
CSC1=NSC2=NC(=O)/C(=C\c3cccs3)C(=N)N12,i,27*,i,i,i,15%*,i,i,i
COc1cc2nc(N(CCCN(C)C)C(=O)c3ccc(S(=O)(=O)N(C)C4CCCCC4)cc3)sc2cc1OC,i,i,i,i,i,.,.,.,.
CCCc1cc(=O)oc2c(C)c(OC(C)C(=O)NCCN3CCOCC3)ccc12 (stereo not drawn),i,i,i,i,i,.,.,.,.
COc1cccc(NC(=O)c2ccc(-n3cccn3)nc2)c1,i,i,i,i,i,.,.,.,.
Cc1sc2ncn(C(C)C(=O)OC3CCCCC3)c(=O)c2c1C (stereo not drawn),i,9.2*,i,i,i,i,i,i,i
CC(=O)c1ccc(OC(=O)c2ccc(-n3nc(C)cc3C)cc2)cc1,i,i,i,i,i,.,.,.,.
Cc1ccc(-c2cc(C(=O)Nc3cccnc3)c3ccccc3n2)o1,i,i,i,i,i,.,.,.,.
Cc1cccc2cc3cccc(C)c3nc12,i,i,i,i,i,.,.,.,.
CCc1nc2ccccc2c(C(=O)NCc2ccccc2)c1C,i,7*,i,i,i,i,i,i,i
CC(Oc1ccccc1)C(=O)Nc1cc(Cl)ccc1-n1cncn1 (stereo not drawn),i,i,i,i,i,.,.,.,.
CNc1c(NC(=O)C2CCC(C)CC2)c(=O)oc2ccccc12 (stereo not drawn),i,i,i,i,i,.,.,.,.
NC(=O)CC[C@H](NC(=O)c1ccc(F)cc1)C(=O)OCC(=O)Nc1ccc(N2CCOCC2)cc1,i,i,i,i,i,.,.,.,.

# Screening results from PubChem.
